In the library only some 1.9% were active in any assay of this set; here they are far more common.
M4 ag = CHRM4 agonism in calcium assay; P08173; activation, % at 3 µM; CHO-K1 hM4/Gqi5, Fluo-8 calcium fluorescence; vehicle 0%, full acetylcholine response 100%; 0.14% of 360,000 active;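 active = activation above the run mean over all test wells plus 3 SD, cut at about 32% in these data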;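 also: peak over basal fluorescence ratio per well then scaled between controls; 0% = DMSO wells and 100% = acetylcholine at EC100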
Target sequence (P08173 whole entry, looked up): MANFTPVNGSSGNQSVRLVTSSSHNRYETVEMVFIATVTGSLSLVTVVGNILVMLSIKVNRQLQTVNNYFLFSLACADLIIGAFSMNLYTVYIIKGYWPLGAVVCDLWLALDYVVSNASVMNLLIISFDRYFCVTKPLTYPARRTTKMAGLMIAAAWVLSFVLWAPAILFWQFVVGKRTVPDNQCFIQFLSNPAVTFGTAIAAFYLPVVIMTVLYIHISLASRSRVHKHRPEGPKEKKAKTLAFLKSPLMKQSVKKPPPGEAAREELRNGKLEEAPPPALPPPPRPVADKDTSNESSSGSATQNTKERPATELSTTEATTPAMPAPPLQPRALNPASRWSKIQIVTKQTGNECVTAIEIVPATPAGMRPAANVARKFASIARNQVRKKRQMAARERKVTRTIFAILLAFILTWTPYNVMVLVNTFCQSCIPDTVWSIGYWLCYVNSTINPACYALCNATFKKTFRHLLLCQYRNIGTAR
CHRM5 PAM = CHRM5 positive allosteric modulation; CHO-K1 hM5, Fluo-8 calcium, ACh EC20 PAM; 0% = ACh EC20, 100% = ACh EC100; activation, % at 3 µM; 0.3% of 360,000 active;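 active = activation above the run cutoff, the mean activation of all test compounds plus 3 SD, cut at about 18% in these data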
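system = human M5 receptor in CHO-K1 cells | compound = one concentration, 3 µM final (nominal) | schedule = Post-acetylcholine fluorescence recording 140 s | signal = Fluo-8 calcium dye fluorescence, kinetic read | benchmarks = low control EC20 acetylcholine (0%), high control EC100 acetylcholine (100%) | repeats = singlicate, one well per test compound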
CHRM5 antagonist = CHRM5 antagonism in calcium assay | P08912 | CHO-hM5 cells, Fluo-8 calcium fluorescence, ACh EC80 | inhibition, % at 3 µM | 0.59% of 360,000 active;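 active = inhibition above a per-plate cutoff, the mean of that plate's test compounds plus 3 SD, cut at about 27% in these data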;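 also: 0% = acetylcholine EC80 with DMSO and 100% = DMSO without agonist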
CHRM5 agonist = CHRM5 agonism in calcium assay | P08912 | CHO-K1 hM5 cells, Fluo-8 calcium fluorescence; 0% DMSO wells, 100% maximal acetylcholine response | activation, % at 3 µM | 0.19% of 360,000 active;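 active = activation above the run's mean over test compounds plus 3 SD, cut at about 23% in these data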;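 also: signal is peak over basal fluorescence ratio across the kinetic read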
M4 PAM = potentiates acetylcholine response at human M4 receptor; P08173; CHO-K1 hM4/Gqi5, Fluo-8 calcium fluorescence, ACh EC20; 0% = ACh EC20, 100% = maximal ACh; activation, % at 3 µM; 0.4% of 360,000 active; AID 624126;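 active = activation above its plate's cutoff, the mean activation of sample wells plus 3 SD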
CHRM4 antagonist = CHRM4 antagonism in calcium assay | AID 624125 | 0.73% of 360,000 active | P08173 | CHO-hM4 cells, ACh EC80, Fluo-8 calcium fluorescence | inhibition, % at 3 µM;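 active = inhibition above its plate's cutoff, the mean inhibition of sample wells plus 3 SD, cut at about 27% in these data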;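 also: 0% = acetylcholine EC80 with DMSO and 100% = DMSO without agonist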
Starred values were filed as active, the others as inactive.

SMILES	M4 ag	CHRM5 PAM	CHRM5 antagonist	CHRM5 agonist	M4 PAM	CHRM4 antagonist
CCCC(=O)Nc1ccc(C(=O)NNC(=S)NC(=O)c2ccc(Br)o2)cc1	-1	-5	7	-1	-13	34*
CCOC(=O)Cn1nc(C)n(-c2ccc(C(C)(C)C)cc2)c1=O	0	21*	6	1	9	-3
CCSc1nc2cc(S(=O)(=O)N3CCOCC3)ccc2o1	1	5	6	-2	0	0
COc1ccc2nc(C)cc(Nc3ccc(C)cc3)c2c1	1	-4	5	-3	-5	-1
COc1cc(CCC(=O)OCC(=O)Nc2ncc(Cl)cc2Cl)cc(OC)c1OC	2	1	13	-1	16	6
COc1cccc(CN(C)C(=O)CCNC(=O)c2ccco2)c1	1	5	0	2	5	-8
O=C(C1=C(O)C(=O)N(c2nccs2)C1c1ccccc1)c1cc2ccccc2o1 (stereo unspecified)	29	-24	8	65*	-17	11
CCCNC(=O)c1nnsc1S(=O)(=O)c1ccc(Cl)cc1	2	-1	6	-2	-12	65*
COc1ccc(NC(=O)N2CCC(n3cnc4ccccc43)CC2)cc1	3	-7	6	-5	-5	-8
COC(=O)c1ccc(OCCN2C3=NCCN3c3ccccc32)cc1	1	-3	-5	-8	-21	40*
CCc1c(-c2cccc(OC)c2)ncn1Cc1cccc(-c2ccccc2)c1	13	-15	15	-2	-14	34*
CC(=O)c1cccc(NC(=O)Nc2ccc3c(c2)N(C)C(=O)CS3)c1	26	-16	30*	8	-24	22
Cc1ccc(S(=O)(=O)C=CS(=O)(=O)c2ccc(C)cc2)cc1	7	-1	6	1	-5	32*
CC(C)(C)OC(=O)NCCCCCNC(=O)c1[nH]cnc1C(=O)Nc1cc(Br)ccc1F	1	-1	-8	2	9	-22
COC(=O)c1ccc(-c2nc(O)c3cnccn23)cc1	34*	-1	8	-4	3	-3
COC(=O)C(C(=O)OC)c1cc2c(cc1CNS(=O)(=O)c1ccc(C)cc1)OCO2	4	-3	1	4	5	-12
Cc1ccc(NC(=O)N2CCc3ccccc3C2)c(C)c1	2	6	3	-6	19*	-10
O=C(NNC1CC(=O)N(c2ccc(Br)cc2)C1=O)c1ccco1 (stereo unspecified)	5	-5	5	-2	9	-4
Cc1cc(=O)n2nc(N3CCCC(C(=O)N4CCc5ccccc54)C3)sc2n1 (stereo unspecified)	-1	-14	6	-8	-18	32*
OC[C@@H]1CN(Cc2ccc(-c3ccccc3)cc2)C[C@H](n2cnc3c(NCc4ccco4)ncnc32)O1	24	-14	25	5	-7	29*
CCOC(=O)C(NC(=O)c1ccccc1)(OCC1(CC)COC1)C(F)(F)F (stereo unspecified)	0	-1	-1	-2	-5	-3
Cc1cccc(OCc2nc(-c3ccc(-n4cccc4)cc3)no2)c1	1	3	1	1	18*	-28
Cc1ccc(C)c(NS(=O)(=O)c2c(C)nn(C)c2C)c1	2	2	-9	-2	4	-8
O=C(NCc1ccccc1)c1ccc(CN2CCC(Cc3ccccc3)CC2)cc1	4	-16	23	-6	-17	19
CC(=O)CCC(=O)CNC(=O)CC[C@H]1O[C@@H](n2ccc(=O)[nH]c2=O)[C@H](O)[C@@H]1O	0	5	-12	0	11	-22
SMILES	M4 ag	CHRM5 PAM	CHRM5 antagonist	CHRM5 agonist	M4 PAM	CHRM4 antagonist
O=C(CSc1ccccc1)NCC1(N2CCCCC2)CCCCC1	1	3	-10	-4	6	-11
CC(C)[N+](C)(C)CC#CC(O)(c1ccccc1)c1ccccc1	1	-32	100*	-18	-60	99*
O=C(NCC1CCCO1)c1ccccc1 (stereo unspecified)	0	1	-4	-7	0	5
CC(C)C(O)(C#CCN1CCCC1)c1ccccc1 (stereo unspecified)	1	-15	58*	-11	-12	46*
O=C(OCCN1CCCCC1)C1(c2ccccc2)CCCC1	1	-18	99*	-11	-25	91*
Cc1csc(NC(=O)c2cc3c(C)nn(Cc4ccccc4Cl)c3s2)n1	2	-4	7	0	3	7
CC(=O)N1CCOc2ccc(S(=O)(=O)N(C)c3ccc(C)cc3)cc21	6	-8	6	-4	2	29*
CCC(=O)c1ccc(OCC(O)CN2CCN(C(c3ccccc3)c3ccccc3)CC2)cc1 (stereo unspecified)	1	-28	16	-6	-14	44*
COc1ccc(Cn2c(O)c(C=Nc3ccccc3C(=O)O)c3ccccc3c2=O)cc1	-2	13	-3	3	16	-18
COC(=O)c1ccc(NC(=O)Nc2ccc(F)cc2)cc1	14	-17	21	6	-9	13
COC(=O)CS(=O)(=O)c1nnc([C@H](Cc2ccccc2)NC(=O)OC(C)(C)C)o1	4	8	4	5	-7	77*
COc1ccc(NC(=O)CCc2nnc3ccc(NCc4ccco4)nn23)cc1	18	28*	14	1	39*	16
Cc1ccc(CN2CCC(CNC(=O)C3CCCN(c4ncnc5c4nc4n5CCCCC4)C3)CC2)cc1 (stereo unspecified)	1	-2	2	-12	-26	38*
C[C@@H]1CN([C@@H](C)CO)C(=O)CCCn2nncc2CO[C@H]1CN(C)S(=O)(=O)c1ccccc1F	0	-6	15	0	2	-6
O=C(NCc1ccccn1)[C@@H]1CCCN1C(=O)[C@@H]1CCCN1C(=O)c1cccc(Cl)c1	0	-4	-3	1	4	7
CC(C)c1nc2n[nH]c(N)c2c2c1CCCC2	1	16	-8	4	23*	-2
O=C(N/N=C\c1ccc(Sc2ccccn2)o1)c1cccc(Br)c1	6	-7	-1	0	7	-8

Bioassay records (PubChem BioAssay)
